Source: ChEMBL document CHEMBL4017460, “A Tobramycin Vector Enhances Synergy and Efficacy of Efflux Pump Inhibitors against Multidrug-Resistant Gram-Negative Bacteria” (J Med Chem, 2017)
In brackets after ≈: the same amount, converted by molar mass. Activity calls are given as the source filed them. No cut-off for these calls is given here.

Columns and labels:
Pseudomonas aeruginosa [1] = experiment: Antibacterial activity against Pseudomonas aeruginosa isolate 100036 after 18 to 24 hrs by microbroth dilution assay; type: functional
How it was run: (§1)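 Checkerboard in MHB: antibiotic 2-fold diluted along one axis, test agent 2-fold diluted along the other. Overnight culture standardized to 0.5 McFarland in saline, diluted 1:50 in MHB, added to wells, incubated 37 °C for 18 h. MIC is the lowest concentration with no growth. FIC = MIC in combination / MIC alone; FIC index = sum of both FICs.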

[2] = system: Pseudomonas aeruginosa PAO1; experiment: Inhibition of RND efflux pump in Pseudomonas aeruginosa PAO1 assessed as potentiation of tigecycline-induced antibacterial activity by measuring fold reduction in tigecycline MIC at 8 ug/ml after 18 to 24 hrs by microbroth dilution assay relative to tigecycline alone
How it was run: (§2)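 Checkerboard broth microdilution: antibiotic 2-fold diluted along one axis, adjuvant 2-fold diluted along the other. Overnight culture standardized to 0.5 McFarland in saline, diluted 1:50 in MHB, added to wells, 37 °C for 18 h. MIC is the lowest concentration with no growth. FIC = MIC in combination / MIC alone; FICI = sum of the two FICs; FICI ≤0.5 is synergy.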

Pseudomonas aeruginosa [3] = experiment: Antibacterial activity against Pseudomonas aeruginosa isolate 101885 after 18 to 24 hrs by microbroth dilution assay; type: functional; how it was run: as §2
Pseudomonas aeruginosa [4] = experiment: Inhibition of RND efflux pump in Pseudomonas aeruginosa isolate 101885 assessed as potentiation of minocycline-induced antibacterial activity by measuring minocycline MIC at 8 ug/ml after 18 to 24 hrs by microbroth dilution assay (reference value: 16 to 32 ug/ml)
How it was run: (§3)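 Absolute minocycline MIC taken from checkerboard broth dilution with a fixed 8 μg/mL adjuvant. Inoculum was a 0.5 McFarland saline suspension diluted 1:50 in MHB, incubated 37 °C for 18 h. MIC is the lowest concentration with no growth.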

Pseudomonas aeruginosa [5] = experiment: Inhibition of RND efflux pump in Pseudomonas aeruginosa isolate P259-96918 assessed as potentiation of minocycline-induced antibacterial activity at 8 ug/ml after 18 to 24 hrs by checker board assay; how it was run: as §1
Pseudomonas aeruginosa [6] = experiment: Inhibition of RND efflux pump in Pseudomonas aeruginosa isolate P259-96918 assessed as potentiation of minocycline-induced antibacterial activity by measuring minocycline MIC at 8 ug/ml after 18 to 24 hrs by microbroth dilution assay (reference value: 32 ug/ml); how it was run: as §3
Pseudomonas aeruginosa [7] = experiment: Antibacterial activity against Pseudomonas aeruginosa isolate P260-97103 after 18 to 24 hrs by microbroth dilution assay; type: functional; how it was run: as §1
Pseudomonas aeruginosa [8] = experiment: Inhibition of RND efflux pump in Pseudomonas aeruginosa isolate P260-97103 assessed as potentiation of minocycline-induced antibacterial activity at 0.25 times antibacterial MIC after 18 to 24 hrs by checker board assay; how it was run: as §1
Pseudomonas aeruginosa [9] = experiment: Antibacterial activity against Pseudomonas aeruginosa isolate P262-101856 after 18 to 24 hrs by microbroth dilution assay; type: functional; how it was run: as §2
Pseudomonas aeruginosa [10] = experiment: Antibacterial activity against colistin-resistant Pseudomonas aeruginosa isolate 91433 after 18 to 24 hrs by microbroth dilution assay; type: functional; how it was run: as §2
Pseudomonas aeruginosa [11] = experiment: Inhibition of RND efflux pump in colistin-resistant Pseudomonas aeruginosa isolate 101243 assessed as potentiation of minocycline-induced antibacterial activity at 8 ug/ml after 18 to 24 hrs by checker board assay; how it was run: as §2
Pseudomonas aeruginosa [12] = experiment: Inhibition of RND efflux pump in Pseudomonas aeruginosa isolate 101885 assessed as potentiation of minocycline-induced antibacterial activity by measuring fold reduction in minocycline MIC at 8 ug/ml after 18 to 24 hrs by microbroth dilution assay; how it was run: as §2
Pseudomonas aeruginosa [13] = experiment: Inhibition of RND efflux pump in Pseudomonas aeruginosa isolate P260-97103 assessed as potentiation of minocycline-induced antibacterial activity by measuring fold reduction in minocycline MIC at 0.25 times antibacterial MIC after 18 to 24 hrs by microbroth dilution assay; how it was run: as §2
Pseudomonas aeruginosa [14] = experiment: Inhibition of RND efflux pump in Pseudomonas aeruginosa isolate P262-104354 assessed as potentiation of minocycline-induced antibacterial activity by measuring fold reduction in minocycline MIC at 8 ug/ml after 18 to 24 hrs by microbroth dilution assay; how it was run: as §2
Pseudomonas aeruginosa [15] = experiment: Inhibition of RND efflux pump in Pseudomonas aeruginosa isolate P262-104354 assessed as potentiation of minocycline-induced antibacterial activity by measuring fold reduction in minocycline MIC at 0.25 times antibacterial MIC after 18 to 24 hrs by microbroth dilution assay; how it was run: as §2
Enterobacter cloacae [16] = experiment: Inhibition of RND efflux pump in Enterobacter cloacae isolate 117029 assessed as potentiation of minocycline-induced antibacterial activity by measuring fold reduction in minocycline MIC at 8 ug/ml after 18 to 24 hrs by microbroth dilution assay; how it was run: as §3
Enterobacter cloacae [17] = experiment: Inhibition of RND efflux pump in Enterobacter cloacae isolate 117029 assessed as potentiation of minocycline-induced antibacterial activity by measuring minocycline MIC at 8 ug/ml after 18 to 24 hrs by microbroth dilution assay (reference value: 128 to 256 ug/ml); how it was run: as §3
Enterobacter cloacae [18] = experiment: Inhibition of RND efflux pump in Enterobacter cloacae isolate 117029 assessed as potentiation of minocycline-induced antibacterial activity at 8 ug/ml after 18 to 24 hrs by microbroth dilution assay; how it was run: as §1
Klebsiella pneumoniae = experiment: Antibacterial activity against Klebsiella pneumoniae isolate 116381 after 18 to 24 hrs by microbroth dilution assay; type: functional; how it was run: as §1
[19] = system: Pseudomonas aeruginosa PAO1; experiment: Inhibition of RND efflux pump in Pseudomonas aeruginosa PAO1 assessed as potentiation of novobiocin-induced antibacterial activity […] by microbroth dilution assay
Pseudomonas aeruginosa [20] = experiment: Induction of cytoplasmic membrane depolarization in Pseudomonas aeruginosa PAO1 by DiSC3(5) dye based fluorescence assay; type: functional
How it was run: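 Cytoplasmic membrane depolarization in P. aeruginosa PAO1, monitored by DiSC3(5) fluorescence across a range of compound concentrations. Colistin served as positive control.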

[21] = system: Pseudomonas aeruginosa PAO1; experiment: Inhibition of RND efflux pump in Pseudomonas aeruginosa PAO1 assessed as potentiation of chloramphenicol-induced antibacterial activity […] by microbroth dilution assay
[22] = system: Pseudomonas aeruginosa PAO1; experiment: Inhibition of RND efflux pump in Pseudomonas aeruginosa PAO1 assessed as potentiation of trimethoprim-induced antibacterial activity […] by microbroth dilution assay
[23] = system: Pseudomonas aeruginosa PAO1; experiment: Inhibition of RND efflux pump in Pseudomonas aeruginosa PAO1 assessed as potentiation of erythromycin-induced antibacterial activity […] by microbroth dilution assay
Pseudomonas aeruginosa [24] = experiment: Potentiation of rifampicin-induced antibacterial activity against Pseudomonas aeruginosa PAO1 […] by microbroth dilution assay; type: functional
Pseudomonas aeruginosa [25] = experiment: Reduction in flagellum-dependant motility in Pseudomonas aeruginosa PAO1 after 20 hrs by swimming motility test; type: functional
How it was run: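 PAO1 flagellum-dependent swimming motility on swimming plates containing sub-MIC compound, compared with plates without compound.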

Pseudomonas aeruginosa [26] = experiment: Reduction in flagellum-dependant motility in Pseudomonas aeruginosa PAO1 at sub MIC after 20 hrs in presence of minocycline by swimming motility test; type: functional
Pseudomonas aeruginosa [27] = experiment: Potentiation of minocycline-induced antibacterial activity against mexAB-oprM deficient Pseudomonas aeruginosa PAO200 after 18 to 24 hrs by microbroth dilution assay; type: functional
[28] = system: Pseudomonas aeruginosa PAO1; experiment: Inhibition of RND efflux pump in Pseudomonas aeruginosa PAO1 assessed as potentiation of tobramycin-induced antibacterial activity after 18 to 24 hrs by checker board assay; how it was run: as §1

| Compound | MIC (Pseudomonas aeruginosa [1]) [mg/L] | fold change (FC) [2] | MIC (Pseudomonas aeruginosa [3]) [mg/L] | MIC (Pseudomonas aeruginosa [4]) [mg/L] | fractional inhibitory concentration index (FICI) (Pseudomonas aeruginosa [5]) | MIC (Pseudomonas aeruginosa [6]) [mg/L] | MIC (Pseudomonas aeruginosa [7]) [mg/L] | fractional inhibitory concentration index (FICI) (Pseudomonas aeruginosa [8]) | MIC (Pseudomonas aeruginosa [9]) [mg/L] | MIC (Pseudomonas aeruginosa [10]) [mg/L] | fractional inhibitory concentration index (FICI) (Pseudomonas aeruginosa [11]) | fold change (FC) (Pseudomonas aeruginosa [12]) | fold change (FC) (Pseudomonas aeruginosa [13]) | fold change (FC) (Pseudomonas aeruginosa [14]) | fold change (FC) (Pseudomonas aeruginosa [15]) | fold change (FC) (Enterobacter cloacae [16]) | MIC (Enterobacter cloacae [17]) [mg/L] | fractional inhibitory concentration index (FICI) (Enterobacter cloacae [18]) | MIC (Klebsiella pneumoniae) [mg/L] | fractional inhibitory concentration index (FICI) [19] | other results |
| --- | --- | --- | --- | --- | --- | --- | --- | --- | --- | --- | --- | --- | --- | --- | --- | --- | --- | --- | --- | --- | --- |
| Cl.Cl.Cl.Cl.Cl.Cl.Cl.NC[C@H]1O[C@H](O[C@H]2[C@H](OCCCCCCCCCCCCN3CCN(Cc4cccc5ccccc45)CC3)[C@@H](O[C@H]3O[C@H](CO)[C@@H](O)[C@H](N)[C@H]3O)[C@H](N)C[C@@H]2N)[C@H](N)C[C@@H]1O | 256 | 8 to 64 | 256 | 0.5 | 0.02 | < 0.5 | 2 | 0.25 | 64 | 32 | 0.28 | 8 to 256 | 8 to 256 | 8 to 256 | 8 to 256 | 4 to 256 | 8 | 0.03 to 0.16 | > 32 | < 0.1 | Activity (Pseudomonas aeruginosa [20]): Dose-dependent effect; fractional inhibitory concentration index (FICI) [21]: < 0.1; fractional inhibitory concentration index (FICI) [22]: < 0.1; fractional inhibitory concentration index (FICI) [23]: < 0.2; fractional inhibitory concentration index (FICI) (Pseudomonas aeruginosa [24]): <0.05; Activity (Pseudomonas aeruginosa [25]): Dose-dependent effect; Activity (Pseudomonas aeruginosa [26]): Active; Activity (Pseudomonas aeruginosa [27]): inactive; fractional inhibitory concentration index (FICI) [28]: > 1.5 |
| NC[C@H]1C[C@H](C(=O)N[C@H](CCc2ccccc2)C(=O)Nc2ccc3ccccc3c2)N(CCCCCCCCCCCCO[C@@H]2[C@@H](O[C@H]3O[C@H](CO)[C@@H](O)[C@H](N)[C@H]3O)[C@H](N)C[C@H](N)[C@H]2O[C@H]2O[C@H](CN)[C@@H](O)C[C@H]2N)C1 | 32 (≈ 30.1 µM) | 8 to 64 | 16 (≈ 15 µM) | < 0.125 | 0.03 | < 0.5 | 4 (≈ 3.76 µM) | 0.31 | 32 (≈ 30.1 µM) | 8 (≈ 7.52 µM) | 0.19 | 8 to 256 | 8 to 256 | 8 to 256 | 8 to 256 | 4 to 256 | 1 | 0.13 | > 32 | < 0.1 | Activity (Pseudomonas aeruginosa [20]): Dose-dependent effect; fractional inhibitory concentration index (FICI) [21]: < 0.1; fractional inhibitory concentration index (FICI) [22]: < 0.1; fractional inhibitory concentration index (FICI) [23]: < 0.2; fractional inhibitory concentration index (FICI) (Pseudomonas aeruginosa [24]): <0.05; Activity (Pseudomonas aeruginosa [25]): Dose-dependent effect; Activity (Pseudomonas aeruginosa [26]): Active; Activity (Pseudomonas aeruginosa [27]): inactive; fractional inhibitory concentration index (FICI) [28]: > 1.5 |
| Cl.Cl.Cl.Cl.Cl.Cl.NC[C@H]1O[C@H](O[C@H]2[C@H](OCCCCCCCCCCCCN3CC[C@@H](c4ccc(F)cc4)[C@H](COc4ccc5c(c4)OCO5)C3)[C@@H](O[C@H]3O[C@H](CO)[C@@H](O)[C@H](N)[C@H]3O)[C@H](N)C[C@@H]2N)[C@H](N)C[C@@H]1O | 64 | 8 to 64 | 32 | 1 | 0.02 | 0.5 | 8 | 0.19 | 32 | 32 | 0.38 | 8 to 256 | 8 to 256 | 8 to 256 | 8 to 256 | 4 to 256 | 4 | 0.02 to 0.14 | > 32 | < 0.1 | Activity (Pseudomonas aeruginosa [20]): Dose-dependent effect; fractional inhibitory concentration index (FICI) [21]: < 0.1; fractional inhibitory concentration index (FICI) [22]: < 0.1; fractional inhibitory concentration index (FICI) [23]: < 0.2; fractional inhibitory concentration index (FICI) (Pseudomonas aeruginosa [24]): <0.05; Activity (Pseudomonas aeruginosa [25]): Dose-dependent effect; Activity (Pseudomonas aeruginosa [26]): Active; Activity (Pseudomonas aeruginosa [27]): inactive; fractional inhibitory concentration index (FICI) [28]: > 1.5 |
